Laboratory results published in publication PMC9097201 (ACS Omega, 2022).
Where a SMILES comes first, the peptide text is derived from it. [ ]: non-standard residue; d: D form. Nle = CCCC[C@H](N)C(=O)O; Dab = NCC[C@H](N)C(=O)O

Tests used:
[1] = system: trypsin, chymotrypsin, and proteinase K; experiment: Proteolytic stability assay; type: in vitro ADME; details: reaction mixture post-incubation with enzyme cocktail, ESI-MS positive mode
Summary of the method: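 Test compound (10 mM) was incubated with a 1:1:1 trypsin/chymotrypsin/proteinase K mixture (0.3 mg/mL) at 37 °C for 0–6 h. Enzymes were inactivated with an equal volume of acetonitrile containing 1% TFA for 15 min at 4 °C. The post-incubation reaction mixture was analysed by ESI-MS for intact peptide.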

[2] = system: human embryonic lungs (L132) cell lines; experiment: Cell viability; type: cell-based; details: L132 cells, 100 μM peptide, 4 h, absorbance 570 nm, triplicate

CCCC[C@H](NC(=O)[C@H](CCN)NC(=O)[C@H](CCN)NC(=O)[C@H](CCCC)NC(=O)[C@H](Cc1c[nH]c2ccccc12)NC(=O)[C@H](CCN)NC(=O)[C@@H](N)CCCC)C(N)=O [P36, Nle-Dab-Trp-Nle-Dab-Dab-Nle-CONH2] (H-[Nle][Dab]W[Nle][Dab][Dab][Nle]-NH2)
chemical integrity after protease incubation (ESI-MS) [1]: contained only intact P36
cell viability (MTT) [2]: ~90%
